Source: PubChem BioAssay (several laboratories)
Hits are enriched below; roughly 1.4% of the tested compounds scored in any of these assays.
Rev-erbA mod: modulators of Rev-erb alpha DNA binding, primary screen, biochemical, FITC-DNA, fluorescence polarization, uHTS; Nuclear receptor subfamily 1 group D member 1 (Homo sapiens), P20393; Rev-erbα–FITC-DNA binding, 90 min; activity, % at 10 µM; 370,000 tested, 0.79% active; AID 1259318, 2017;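 active means activity above about 14%, limit read from the data; passing the limit was not always enough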;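 further: 0% = DMSO wells with 35 nM protein and 100% = DMSO wells with 750 nM protein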
Target sequence (P20393 whole entry, looked up): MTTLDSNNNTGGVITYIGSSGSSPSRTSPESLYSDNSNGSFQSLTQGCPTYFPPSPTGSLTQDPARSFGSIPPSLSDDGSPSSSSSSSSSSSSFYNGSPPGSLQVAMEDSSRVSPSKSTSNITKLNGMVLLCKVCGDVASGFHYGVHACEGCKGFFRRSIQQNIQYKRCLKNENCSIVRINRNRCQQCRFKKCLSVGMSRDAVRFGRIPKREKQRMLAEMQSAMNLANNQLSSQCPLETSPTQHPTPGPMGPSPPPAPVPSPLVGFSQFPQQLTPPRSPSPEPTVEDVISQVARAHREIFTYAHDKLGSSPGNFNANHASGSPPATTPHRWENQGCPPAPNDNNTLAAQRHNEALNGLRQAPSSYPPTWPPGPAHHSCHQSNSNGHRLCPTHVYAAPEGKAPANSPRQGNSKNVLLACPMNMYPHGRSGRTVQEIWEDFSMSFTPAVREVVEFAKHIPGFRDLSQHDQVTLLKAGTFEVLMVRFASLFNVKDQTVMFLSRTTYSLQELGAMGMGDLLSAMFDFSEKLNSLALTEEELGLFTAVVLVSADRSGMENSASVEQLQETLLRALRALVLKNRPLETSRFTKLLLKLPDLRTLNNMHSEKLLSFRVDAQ
PG9 Ab binder: binders of HIV-1 gp120 antibody PG9, primary screen, biochemical, TR-FRET. HIV-1 gp120 / PG9 antibody interaction. TR-FRET gp120-PG9 antibody binding. inhibition, % at 6.7 µM. 360,000 tested, 0.43% active. AID 624416, 2012; in the data active means inhibition above about 8.5%
NR2E3 ag-1: inhibitors of NR2E3-RetCOR corepressor binding, primary screen, NR2E3 agonist project, biochemical, TR-FRET, GST-NR2E3, biotin-RetCOR | Photoreceptor-specific nuclear receptor (Homo sapiens), Q9Y5X4 | 1536-well | inhibition of corepressor binding, % at 4.78 µM | 320,000 tested, 0.12% active | AID 2300, 2010;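 active means percent inhibition above the cutoff of mean plus 3 SD of all tested compounds, set per screening campaign, cut at about 20% in these data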;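 further: 0% = DMSO wells and 100% = biotin wells as full block of FRET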
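System: GST-tagged NR2E3 plus biotinylated RetCOR corepressor; Amount: 1.35 nM GST-tagged NR2E3 final; Dosing: single nominal compound dose of 4.8 µM; Schedule: 5 h incubation at 4 °C; Technique: TR-FRET with europium anti-GST and streptavidin-D2, 340 nm excitation; Controls: biotin wells as high control, 0.6% DMSO wells as low control.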
NR2E3 ag-2: NR2E3 agonists in two-hybrid cells, primary screen, cell-based, luminescence, CHO-S, Gal4-NCOR/VP16-NR2E3; luciferase; inhibition of corepressor binding, % at 3.98 µM; Photoreceptor-specific nuclear receptor (Homo sapiens), Q9Y5X4; 360,000 tested, 0.35% active;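 active means inhibition above the mean of all tested compounds plus 3 SD, cut at about 70% in these data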;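 further: 0% = DMSO with NR2E3 transfected cells and 100% = cells lacking NR2E3 construct; higher means lower luciferase signal from less NR2E3 corepressor binding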
NR2E3 ag conf: NR2E3 agonist confirmation in cells, cell-based, luminescence, CHO-S two-hybrid; AID 624378, 2012; shares compounds with NR2E3 ag-2; inhibition, % at 3.98 µM; CHO-S mammalian two-hybrid NR2E3-NCOR, luciferase luminescence; 2,300 tested, 51% active;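 active means average inhibition above a cutoff equal to the mean inhibition of all tested compounds plus one SD, cut at about 70% in these data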;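 further: 0% = DMSO in NR2E3 cells and 100% = DMSO in cells lacking NR2E3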
GAL4-VP16 luc: GAL4-VP16 reporter modulators, confirmation, counter-screen for NR2E3 agonist project, cell-based, luminescence, CHO-S, high throughput | shares compounds with NR2E3 ag-2 | CHO-S GAL4-VP16 luciferase reporter | inhibition, % at 3.98 µM | 2,300 tested, 29% active;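 active means mean inhibition above a cutoff equal to the average over all tested compounds plus one standard deviation, cut at about 70% in these data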;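 further: luciferase from a UAS reporter driven by GAL4-VP16 transactivation; 0% = DMSO with VP16-transfected cells and 100% = DMSO with cells lacking VP16; higher means less reporter light so more repression of VP16 activity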
Numbers without * were called inactive; . = no result shown.

SMILES	Rev-erbA mod	PG9 Ab binder	NR2E3 ag-1	NR2E3 ag-2	NR2E3 ag conf	GAL4-VP16 luc
CC1Cc2ccccc2N1C(=S)NC(=O)c1cccc(Br)c1 (centres undefined)	-2	-1	-2	26	.	.
O=C(NCc1ccc(N2CCCC2=O)cc1)c1cccc(Cl)c1	-3	-4	0	2	.	.
Cc1cnc(NC(=O)C2CC(=O)N(c3cccc(Cl)c3)C2)s1 (centres undefined)	6	-3	4	86*	100*	52
Cn1nnc(NC(=S)NC(=O)c2ccc(-c3ccc(Br)cc3)o2)n1	9	3	2	-12	.	.
Clc1ccccc1-c1cnc2sc(NCc3ccc4c(c3)OCO4)nn12	3	2	.	57	37	42
Cn1c(-c2ccccc2)cc(=O)c2ccccc21	3	-2	2	-7	.	.
CCC(C)[C@H]1CNCCN1CCc1cc(C(F)(F)F)cc(C(F)(F)F)c1 (some centres undefined)	0	-1	-1	17	.	.
COc1ccc(-c2csc(NC(=O)C3CCN(c4ncnc5sc(C)c(C)c45)CC3)n2)cc1OC	0	-1	-3	78*	74*	79*
Cc1cc2c(cc1S(=O)(=O)N1CCN(c3cccc(C(F)(F)F)c3)CC1)OCC(=O)N2	4	-1	2	-26	.	.
O[C@@H]1[C@@H](O)C=C2CCN3Cc4cc5c(cc4[C@H]1C23)OCO5 (some centres undefined)	0	1	2	89*	92*	85*
Cn1nnnc1Sc1ncnc2scc(-c3cnc(N)nc3)c12	0	.	.	.	.	.
O=[N+]([O-])c1ccc(NS(=O)(=O)c2ccc(Cl)c(Cl)c2)cc1	-3	0	.	101*	99*	91*
N#Cc1ccc(OS(=O)(=O)c2ccc(-c3ccon3)s2)cc1	-2	-2	5	23	.	.
O=C(Nc1cccc(F)c1)c1ccc2c(c1)OCO2	1	-1	3	-90	.	.
Cc1ccc(NC(=O)c2sc3ncn(CC(=O)N4CCN(c5ccccn5)CC4)c(=O)c3c2C)cc1F	-2	-2	-1	76*	14	35
CN(c1cccc(NS(=O)(=O)c2ccccc2)c1)S(C)(=O)=O	-5	2	7	-2	.	.
COc1ccc(N(C(=O)c2snc(C(N)=O)c2N)C(C(=O)NCc2ccccc2)c2ccc(O)cc2)cc1 (centres undefined)	-4	-1	.	-13	.	.
COc1ccccc1NS(=O)(=O)c1cc(C(=O)NCC(C)(C)N2CCOCC2)ccc1C	2	0	2	16	.	.
O=C(CSc1ccccc1)NCCSCc1ccccc1	1	-1	0	-14	.	.
CCOc1ccc(S(=O)(=O)N2CCCCC2)c2ccccc12	3	0	0	58	55	-10
COC(=O)c1ccc(Cn2ccc3ccc(-c4ccc5ccn(Cc6ccccc6)c5c4)cc32)cc1	-4	.	.	.	.	.
CN(Cc1ccc(C#CCCO)cc1)CC1CCCN(CCc2ccc(Cl)cc2)C1 (centres undefined)	-1	0	4	-11	.	.
CC(=O)Nc1nnc(SCC(=O)NC2CC2)s1	-2	-1	4	-11	.	.
COc1ccc(OC)c(NC(=O)c2nnn(Cc3ccccc3C)c2N)c1	7	0	1	69	80*	23
C=C1C(=O)OC2C=C(CO)C3OC3C3OC3(C)CC(OC(=O)/C(=C/C)COC(C)=O)C12 (centres undefined)	0	0	.	86*	30	21
SMILES	Rev-erbA mod	PG9 Ab binder	NR2E3 ag-1	NR2E3 ag-2	NR2E3 ag conf	GAL4-VP16 luc
COc1cc(OC)c(OC)cc1CNC(=O)c1ccc(COc2ccccc2)cc1	1	-1	2	58	37	39
CCCCCCSc1ccc(-c2nc3ccc(Cl)cn3c2NCCCC)cc1OC	6	1	.	-31	.	.
CCn1cc(C(=O)Nc2ccc(OC)c(OC)c2)c2cc(OC)c(OC)cc2c1=O	1	-1	-1	17	.	.
CCc1cc2c(-c3ccccc3)cc(=O)oc2c(CN2CCOCC2)c1O	7	-2	4	-19	.	.
COc1cccc(/C=C2\SC(=S)N(CCCC(=O)Nc3cccc(C(=O)O)c3)C2=O)c1	.	.	.	68	23	58
CCOc1ccc(S(=O)(=O)Nc2cccc(N(C)S(C)(=O)=O)c2)cc1	-1	2	0	49	48	54
CN1OC[C@@H]2CN[C@H](c3ccc(-c4cc5ccccc5o4)cc3)C[C@@H]21	.	.	.	92*	79*	68
O=C(CCC(=O)N1CCN(c2ccc(Cl)c(Cl)c2)CC1)c1ccccc1	3	-1	1	91*	96*	76*
COc1ccc(-c2nn(-c3ccccc3)cc2/C=N/O)cc1OC	0	1	-2	60	38	11
Nc1ccc2c(c1)C(=O)c1ccccc1-2	-2	-13	-11	-12	.	.
CN(c1ccccc1)c1ncccn1	8	-1	-5	8	.	.
COc1cc(/C=N/Nc2nc(Nc3ccc(C)cc3)nc(-n3nc(C)cc3C)n2)cc(OC)c1OC	2	-1	-1	59	18	-18
CCOc1ccc(NS(=O)(=O)c2ccc(C(=O)N3CCCCC3)cc2)cc1	-5	0	0	58	40	54
CCc1ccc(-n2c(SCC(=O)Nc3cccc(S(=O)(=O)NC4=NCCCCC4)c3)nc3ccccc3c2=O)cc1	-3	0	1	15	.	.
Cc1ccc(C(=O)N/N=C/c2ccc([N+](=O)[O-])s2)cc1	-4	-3	-4	69	-3	68
Cc1ccc(-n2ncc3c2CCCC3NC(=O)c2ocnc2C)cc1C (centres undefined)	-7	-2	2	101*	90*	80*
CC(C)NC(=S)N/N=C1\CCCCC1C1CCCCC1 (centres undefined)	9	-1	1	67	-16	0
Cc1ccc(NCC(=O)c2ccc([N+](=O)[O-])cc2)cc1	.	.	1	-82	.	.
CCOC(=O)N1CCN(C(=O)C2CCC(CNS(=O)(=O)c3ccc(Cl)cc3)CC2)CC1 (centres undefined)	-3	-1	0	3	.	.
Cc1ccc(-c2noc(CNc3ccccc3)n2)cc1	6	0	1	-39	.	.
O=[N+]([O-])c1ccc(NC(=S)NCCc2ccc(Cl)cc2)cc1	3	-1	1	69	96*	88*
N#Cc1c(NC(=O)CSc2nc(N)cc(=O)[nH]2)sc2c1CCCCCC2	2	-2	0	69	36	45
Cn1c(=O)cc(OCCCC(=O)Nc2cc(Br)ccn2)c2ccccc21	-6	.	.	.	.	.
